Experimental data from publication PMC6957770 (Biochemical Journal, 2020).
“And” between values parts separate entries of the source, which are not always exact repeats. Identical values can stand only once. “Also recorded” adds a separate entry of the source. Like-named read-outs stand apart in the source and are kept apart here.

Legend:
[1] = test system: full-length CtPilB ATPase; assay: Malachite green-based ATPase assay of full-length CtPilB in the presence of cdG; type: biochemical, Chloracidobacterium thermophilum
Method in brief: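 Full-length PilB (75 nM) ATPase was read by malachite green phosphate endpoint after 15 min at 54 °C in activity buffer, with cdG at 0, 2 or 200 μM. Kinetic runs used 0.5 and 1.0 mM ATP with or without cdG. No-protein ATP blanks served as controls.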

PilBN = target: T1, PilBN (Chloracidobacterium thermophilum, UniProt G2LDI3); assay: ITC ligand binding to PilBN; conditions: for binding detected by ITC: 30 μM PilBN, Supplementary Figure S4A,B
T1 sequence (G2LDI3 1-146): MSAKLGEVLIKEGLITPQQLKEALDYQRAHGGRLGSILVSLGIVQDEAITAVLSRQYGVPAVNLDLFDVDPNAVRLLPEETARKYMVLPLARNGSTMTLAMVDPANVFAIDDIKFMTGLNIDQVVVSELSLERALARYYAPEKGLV
Method in brief: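 ITC at 25 °C, 300 rpm stirring. His-tagged PilBN (expressed in E. coli BL21(DE3)) was purified by Ni-NTA and size exclusion, dialysed into activity buffer, and set at 30 μM final in the cell. Syringe held 0.5 mM cdG, given as one 0.4 μl and 29 × 1 μl injections 150 s apart. Buffer-only heats were subtracted. Fit used a single-set-of-identical-sites model; ≥3 independent runs.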

[2] = target: T2, Full-length PilB (CtPilB) (Chloracidobacterium thermophilum, UniProt G2LDI3); assay: ITC ligand binding to full-length PilB with or without effector; conditions: for N, number of ligand binding sites per protein: per PilB hexamer
T2 sequence (G2LDI3 1-614): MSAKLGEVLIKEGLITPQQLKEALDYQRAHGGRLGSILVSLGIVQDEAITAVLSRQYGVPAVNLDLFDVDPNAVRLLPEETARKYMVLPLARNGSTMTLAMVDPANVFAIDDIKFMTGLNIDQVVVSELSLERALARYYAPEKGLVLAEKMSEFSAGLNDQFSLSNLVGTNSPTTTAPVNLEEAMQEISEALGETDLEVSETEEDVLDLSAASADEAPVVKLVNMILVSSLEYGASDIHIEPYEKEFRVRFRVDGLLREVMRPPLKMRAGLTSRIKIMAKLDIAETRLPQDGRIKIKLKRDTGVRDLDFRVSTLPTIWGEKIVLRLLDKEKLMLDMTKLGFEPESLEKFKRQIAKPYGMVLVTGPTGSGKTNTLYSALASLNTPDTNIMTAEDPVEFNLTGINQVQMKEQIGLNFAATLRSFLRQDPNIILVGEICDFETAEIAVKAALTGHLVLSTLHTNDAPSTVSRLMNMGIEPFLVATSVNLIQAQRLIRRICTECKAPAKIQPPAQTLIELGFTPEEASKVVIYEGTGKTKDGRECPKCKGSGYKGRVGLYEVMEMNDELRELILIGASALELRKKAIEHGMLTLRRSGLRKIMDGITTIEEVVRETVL
Method in brief: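 ITC at 25 °C using full-length hexameric PilB (expressed in E. coli XL1-Blue; Ni-NTA/SEC) dialysed into activity buffer. cdG runs: 5.3 μM protein, 0.5 mM cdG, one 0.4 μl then 29 × 1 μl injections, 150 s apart. ATPγS/ADP runs: 15 μM protein, 1 mM titrant, one 0.4 μl then 39 × 1 μl injections, 120 s apart. Optional effector pre-incubation: 15 min on ice (cdG 100 μM; ATPγS/ADP 50 μM). Buffer-only heats subtracted; single-site fit.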

VcMshE = conditions: in vitro; cited from earlier work
PilBΔN = target: T3, PilBΔN (Chloracidobacterium thermophilum, UniProt G2LDI3); assay: ITC ligand binding to PilBΔN; conditions: for ΔG / ΔH / N, number of ligand binding sites per protein: ITC; for ΔG / ΔH: 25 °C; for N, number of ligand binding sites per protein: per PilBΔN hexamer
T3 sequence (G2LDI3 140-614): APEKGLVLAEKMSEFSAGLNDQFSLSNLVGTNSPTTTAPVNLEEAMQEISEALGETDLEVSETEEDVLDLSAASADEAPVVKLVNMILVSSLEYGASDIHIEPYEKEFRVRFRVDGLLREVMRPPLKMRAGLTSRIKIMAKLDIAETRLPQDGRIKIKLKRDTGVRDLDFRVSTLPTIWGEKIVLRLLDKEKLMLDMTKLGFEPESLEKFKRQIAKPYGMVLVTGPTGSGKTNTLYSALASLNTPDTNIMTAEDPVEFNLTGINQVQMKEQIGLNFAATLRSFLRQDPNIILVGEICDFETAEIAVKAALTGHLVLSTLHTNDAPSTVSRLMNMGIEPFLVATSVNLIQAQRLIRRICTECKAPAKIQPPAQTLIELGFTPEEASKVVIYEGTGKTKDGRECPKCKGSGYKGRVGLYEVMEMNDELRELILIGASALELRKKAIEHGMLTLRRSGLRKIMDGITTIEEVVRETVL

[3] = target: PilBΔN (truncated CtPilB without the first 139 residues) (Chloracidobacterium thermophilum); assay: SEC

Q: What does the source list for `Nc1nc2c(ncn2[C@@H]2O[C@@H]3COP(=O)(O)O[C@H]4[C@@H](O)[C@H](n5cnc6c(=O)[nH]c(N)nc65)O[C@@H]4COP(=O)(O)O[C@H]3[C@H]2O)c(=O)[nH]1` [cdG, cyclic-di-GMP]?
A: effect on ATPase activity, kinetic assay ([1]; cdG 0, 2 or 200 μM, ATP 0.5 and 1.0 mM, Supplementary Figure S5): not statistically significant; also recorded: did not affect; effect on ATPase activity, endpoint assay ([1]; cdG at 0, 2 and 200 μM, data not shown): no difference; Kd (PilBN): 0.107 ± 0.014 µM; ΔG (PilBN; ITC, 25 °C, no effector): -9.5 kcal/mol; ΔH (PilBN; ITC, 25 °C, no effector): -7.4 ± 0.5 kcal/mol; −TΔS (PilBN; ITC, 25 °C, no effector): -2.1 kcal/mol; N, number of ligand binding sites per protein (PilBN; ITC, no effector, PilBN monomer): 1.09±0.03; ΔH ([2]; ITC, 25 °C, no effector): -14.5 kcal/mol and -14.5 ± 0.13 kcal/mol; N, number of ligand binding sites per protein ([2]; ITC, no effector): 5.83±0.01; Kd ([2]; apparent dissociation constant KD, ITC, 25 °C, no effector, 5.3 μM PilB): 0.053 ± 0.01 µM; ΔG ([2]; effector ADP 50 μM): -10.6 kcal/mol; ΔH ([2]; effector ADP 50 μM): -12.0 ± 0.09 kcal/mol; N, number of ligand binding sites per protein ([2]; effector ADP 50 μM): 5.94±0.09; ΔH ([2]; effector ATPγS 50 μM): -14.0 ± 0.3 kcal/mol; N, number of ligand binding sites per protein ([2]; effector ATPγS 50 μM): 6.33±0.08; effect of cdG on ATPase activity (VcMshE): only to a very limited extent; binding detected by ITC (PilBΔN; 5.3 μM PilBΔN, Supplementary Figure S4C): Nor was there any detectable binding

Q: For “PilBΔN (truncated CtPilB without the first 139 residues) (from UniProt A0ABV9NNI3 140-574) (domain or fragment)”, which stoichiometry N [3] is on record?
A: The stoichiometry N was 6.

Q: With `Nc1ncnc2c1ncn2[C@@H]1O[C@H](COP(=O)(O)OP(=O)(O)O)[C@@H](O)[C@H]1O` [ADP] as the compound, how does the “binding detected by ITC” value (PilBN) read?
A: Its value is “no detectable binding; also recorded: without detectable binding”.

Q: And the ΔG ([2]; ITC, 25 °C, no effector)?
A: The ΔG was -7.3 kcal/mol.

Q: What about the ΔH ([2]; ITC, 25 °C, no effector) of the same compound?
A: Its ΔH is -15.4 kcal/mol and -15.4 ± 1.0 kcal/mol.

Q: And the “N, number of ligand binding sites per protein” value (shortened to “N, number … per protein”) ([2]; ITC, no effector)?
A: Its value is 2.20±0.02.

Q: And the ΔG ([2]; effector cdG 100 μM)?
A: Its ΔG is -6.9 kcal/mol.

Q: What about the ΔH ([2]; effector cdG 100 μM) of the same compound?
A: Its ΔH is -46.2 kcal/mol and -46.2 ± 1.6 kcal/mol.

Q: And the “N, number … per protein” value ([2]; effector cdG 100 μM)?
A: The value was 1.79±0.06.

Q: And the Kd ([2]; read-out: apparent dissociation constant KD, ITC, 25 °C, no effector, 15 μM PilB)?
A: Its Kd is 4.3 ± 1 µM.

Q: And the ΔG (PilBΔN; no effector)?
A: Its ΔG is -7.0 kcal/mol.

Q: And the ΔH (PilBΔN; no effector)?
A: The ΔH was -16.2 kcal/mol and -16.2 ± 0.4 kcal/mol.

Q: And the “N, number … per protein” value (PilBΔN; no effector)?
A: Its value is 2.20±0.03.

Q: With `Nc1ncnc2c1ncn2[C@@H]1O[C@H](COP(=O)(O)OP(=O)(O)OP(=O)(O)O)[C@@H](O)[C@H]1O` [ATP] as the compound, how does the “N, stoichiometry per PilB hexamer” value ([2]; ITC with ATP, hydrolysis interferes) read?
A: Its value is 2.

Q: For `Nc1ncnc2c1ncn2[C@@H]1O[C@H](CO[P@](=O)(O)O[P@](=O)(O)O[P@@](=O)(O)S)[C@@H](O)[C@H]1O` [ATPγS], which “binding detected by ITC” value (PilBN) is on record?
A: The value was “no detectable binding; also recorded: without detectable binding”.

Q: And the ΔG ([2]; ITC, 25 °C, no effector)?
A: Its ΔG is -7.4 kcal/mol.

Q: And the ΔH ([2]; ITC, 25 °C, no effector)?
A: The ΔH was -10.3 ± 0.3 kcal/mol.

Q: What about the “N, number … per protein” value ([2]; ITC, no effector) of the same compound?
A: Its value is 2.8 and 2.8±0.06.

Q: What about the Kd ([2]; apparent dissociation constant KD, ITC, 25 °C, no effector, 15 μM PilB) of the same compound?
A: Its Kd is 3.8 ± 0.5 µM.

Q: And the ΔG ([2]; effector cdG 100 μM)?
A: The ΔG was -7.4 kcal/mol.

Q: What about the ΔH ([2]; effector cdG 100 μM) of the same compound?
A: The ΔH was -10.3 ± 0.3 kcal/mol.

Q: What about the “N, number … per protein” value ([2]; effector cdG 100 μM) of the same compound?
A: Its value is 2.91±0.04.

Q: And the Kd (PilBΔN)?
A: Its Kd is 5.2 ± 0.7 µM.

Q: What about the ΔG (PilBΔN; no effector) of the same compound?
A: Its ΔG is -7.2 kcal/mol.

Q: And the ΔH (PilBΔN; no effector)?
A: Its ΔH is -11.5 kcal/mol and -11.5 ± 0.6 kcal/mol.

Q: And the “N, number … per protein” value (PilBΔN; no effector)?
A: Its value is 2.42±0.07.

Q: What about the “KD for PilBΔN higher than KD for full-length PilB” value (PilBΔN; PilBΔN versus full-length PilB, no effector) of the same compound?
A: Its value is ~40%.
